ChEMBL document CHEMBL4706684, “Discovering High Potent Hsp90 Inhibitors as Antinasopharyngeal Carcinoma Agents through Fragment Assembling Approach” (J Med Chem, 2021)
The source made the active and inactive calls. The calls are words filed in the database; no cut-off is given here.

Tests used:
CNE-2 [1] = test: Induction of apoptosis in human CNE-2 cells assessed as necrosis cells level at 70 nM incubated for 12 hrs by Annexin-V/FITC staining based FACS analysis (reference value: 1.49%); format: cell-based; conditions: cne-2, 12 h, 0.07 µM
CNE-2 [2] = test: Induction of apoptosis in human CNE-2 cells assessed as late apoptosis cells level at 50 nM incubated for 12 hrs by Annexin-V/FITC staining based FACS analysis (reference value: 1.45%); format: cell-based; conditions: cne-2, 12 h, 0.05 µM
CNE-2 [3] = test: Induction of apoptosis in human CNE-2 cells assessed as viable cells level at 50 nM incubated for 12 hrs by Annexin-V/FITC staining based FACS analysis (reference value: 96.7%); format: cell-based; conditions: read-out: Activity
Summary of the method: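 CNE2 cells (RPMI 1640 with 10% FBS) were seeded at 5 × 10⁴ cells per well. After 24 h they were treated with compound in 0.05% DMSO for 12 h. Cells were then washed twice with PBS, pelleted, and stained in binding buffer with Annexin V-FITC and PI for flow cytometry.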

CNE-2 [4] = test: Induction of apoptosis in human CNE-2 cells overexpressing HSP90 assessed as late apoptosis cells level at 70 nM incubated for 12 hrs by Annexin-V/FITC staining based FACS analysis (reference value: 2.18%); format: cell-based; conditions: cne-2, 12 h, 0.07 µM
CNE-2 [5] = test: Cytotoxicity in human CNE-2 cells assessed as reduction in cell viability incubated for 48 hrs by MTT assay; format: cell-based; conditions: CNE-2, 48 h
Summary of the method: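 Cells were seeded at 3 × 10³ cells per well and grown for 24 h at 37 °C in 5% CO₂. CNE2 was grown in RPMI 1640 and HeLa and HepG2 in DMEM, each with 10% FBS and 1% penicillin/streptomycin. Cells were exposed to 0−20 μM inhibitor for 48 h, with a DMSO solvent control. MTT (0.5 mg/mL) was then added for 3 h.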

CNE-2 [6] = test: Antitumor activity against human CNE-2 cells xenografted in nu/nu mouse assessed as induction of tumor size shrinkage at 1 mg/kg, ip for 32 days; format: functional, organism-based; conditions: time 32.0 day
CNE-2 [7] = test: Induction of apoptosis in human CNE-2 cells assessed as late apoptosis cells level at 70 nM incubated for 12 hrs by Annexin-V/FITC staining based FACS analysis (reference value: 2.18%); format: cell-based; conditions: cne-2, 12 h, 0.07 µM
CNE-2 [8] = test: Induction of apoptosis in human CNE-2 cells overexpressing HSP90 assessed as necrosis cells level at 70 nM incubated for 12 hrs by Annexin-V/FITC staining based FACS analysis (reference value: 1.49%); format: cell-based; conditions: cne-2, 12 h, 0.07 µM
[9] = biological target: T1, Heat shock protein HSP 90-alpha (Homo sapiens, UniProt P07900); test: Potency index, ratio of IC50 for 17-AAG to IC50 for inhibition of HSP90-alpha (unknown origin) expressed in Escherichia coli BL21 assessed as reduction in ATPase activity in presence of PEP, NADH and ATP by pyruvate kinase/lactic dehydrogenase based coupled enzyme assay
Summary of the method: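 The reaction was started with 2 μM Hsp90 at 37 °C and followed as the decrease in absorbance at 340 nm. Compounds were added to the reaction mixture, with 17-AAG as reference.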

[10] = Oral bioavailability in Kunming mouse at 2 mg/kg measured up to 6 hrs by HPLC analysis; format: ADME, organism-based; conditions: in vivo
Summary of the method: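 Male Kunming mice, 9–11 weeks old, about 23 g, four per group, were given a single 2 mg/kg dose intravenously or orally. Blood was sampled at 0, 10, 15, 30 min and 1, 2, 4, 6 h. For each sample, 40 μL plasma was deproteinized with 200 μL acetonitrile and centrifuged 10 min at 12 000 rpm before analysis.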

CNE-2 [11] = test: Induction of apoptosis in human CNE-2 cells assessed as early apoptosis cells level at 50 nM incubated for 12 hrs by Annexin-V/FITC staining based FACS analysis (reference value: 1.45%); format: cell-based; conditions: cne-2, 12 h, 0.05 µM
CNE-2 [12] = test: Induction of apoptosis in human CNE-2 cells assessed as late apoptosis cells level at 100 nM incubated for 12 hrs by Annexin-V/FITC staining based FACS analysis (reference value: 1.45%); format: cell-based; conditions: cne-2, 12 h, 0.1 µM
CNE-2 [13] = test: Induction of apoptosis in human CNE-2 cells assessed as early apoptosis cells level at 200 nM incubated for 12 hrs by Annexin-V/FITC staining based FACS analysis (reference value: 1.45%); format: cell-based; conditions: cne-2, 12 h, 0.2 µM
[14] = biological target: Heat shock protein HSP 90-beta (Homo sapiens, UniProt P08238); test: Inhibition of HSP90-beta (unknown origin) expressed in Escherichia coli BL21 assessed as reduction in ATPase activity in presence of PEP, NADH and ATP by pyruvate kinase/lactic dehydrogenase based coupled enzyme assay
CNE-2 [15] = test: Antitumor activity against human CNE-2 cells xenografted in nu/nu mouse assessed as inhibition of tumor growth at 1 mg/kg, po for 32 days; format: functional, organism-based; conditions: time 32.0 day
CNE-2 [16] = test: Antitumor activity against human CNE-2 cells xenografted in nu/nu mouse assessed as inhibition of tumor growth at 1 mg/kg, ip for 32 days; format: functional, organism-based; conditions: time 32.0 day
CNE-2 [17] = test: Induction of apoptosis in human CNE-2 cells assessed as early apoptosis cells level at 70 nM incubated for 12 hrs by Annexin-V/FITC staining based FACS analysis (reference value: 3.1%); format: cell-based; conditions: cne-2, 12 h, 0.07 µM
CNE-2 [18] = test: Induction of apoptosis in human CNE-2 cells assessed as necrosis cells level at 20 nM incubated for 12 hrs by Annexin-V/FITC staining based FACS analysis (reference value: 1.45%); format: cell-based; conditions: cne-2, 12 h, 0.02 µM
CNE-2 [19] = test: Induction of apoptosis in human CNE-2 cells assessed as necrosis cells level at 100 nM incubated for 12 hrs by Annexin-V/FITC staining based FACS analysis (reference value: 1.45%); format: cell-based; conditions: cne-2, 12 h, 0.1 µM
CNE-2 [20] = test: Antitumor activity against human CNE-2 cells xenografted in nu/nu mouse assessed as induction of tumor size shrinkage at 1 mg/kg, po for 32 days; format: functional, organism-based; conditions: time 32.0 day
CNE-2 [21] = test: Induction of apoptosis in human CNE-2 cells assessed as late apoptosis cells level at 200 nM incubated for 12 hrs by Annexin-V/FITC staining based FACS analysis (reference value: 1.45%); format: cell-based; conditions: cne-2, 12 h, 0.2 µM
CNE-2 [22] = test: Induction of apoptosis in human CNE-2 cells overexpressing HSP90 assessed as early apoptosis cells level at 70 nM incubated for 12 hrs by Annexin-V/FITC staining based FACS analysis (reference value: 3.1%); format: cell-based; conditions: cne-2, 12 h, 0.07 µM
[23] = biological target: T1, Heat shock protein HSP 90-alpha; test: Inhibition of HSP90-alpha in human CNE-2 cells assessed as reduction in PKB protein levels at 70 nM incubated for 24 hrs in presence of HSP90-alpha siRNA by immunoblot analysis; format: cell-based
Summary of the method: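 CNE2 cells were transiently transfected with Hsp90 siRNA (siHsp90-1 or siHsp90-2) at 150 nM final using Lipofectamine 2000. They were then incubated with inhibitor for 24 h and immunoblotted: RIPA lysis, 8–12% SDS-PAGE, PVDF, overnight primary antibodies, HRP secondaries, chemiluminescence, actin as loading control.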

HEK-293T = test: Cytotoxicity in HEK293T cells assessed as reduction in cell viability up to 20 uM incubated for 48 hrs by MTT assay; format: cell-based; conditions: human
CNE-2 [24] = test: Induction of apoptosis in human CNE-2 cells assessed as late apoptosis cells level at 20 nM incubated for 12 hrs by Annexin-V/FITC staining based FACS analysis (reference value: 1.45%); format: cell-based; conditions: cne-2, 12 h, 0.02 µM

Heat shock protein HSP 90-beta, sequence (P08238 whole entry): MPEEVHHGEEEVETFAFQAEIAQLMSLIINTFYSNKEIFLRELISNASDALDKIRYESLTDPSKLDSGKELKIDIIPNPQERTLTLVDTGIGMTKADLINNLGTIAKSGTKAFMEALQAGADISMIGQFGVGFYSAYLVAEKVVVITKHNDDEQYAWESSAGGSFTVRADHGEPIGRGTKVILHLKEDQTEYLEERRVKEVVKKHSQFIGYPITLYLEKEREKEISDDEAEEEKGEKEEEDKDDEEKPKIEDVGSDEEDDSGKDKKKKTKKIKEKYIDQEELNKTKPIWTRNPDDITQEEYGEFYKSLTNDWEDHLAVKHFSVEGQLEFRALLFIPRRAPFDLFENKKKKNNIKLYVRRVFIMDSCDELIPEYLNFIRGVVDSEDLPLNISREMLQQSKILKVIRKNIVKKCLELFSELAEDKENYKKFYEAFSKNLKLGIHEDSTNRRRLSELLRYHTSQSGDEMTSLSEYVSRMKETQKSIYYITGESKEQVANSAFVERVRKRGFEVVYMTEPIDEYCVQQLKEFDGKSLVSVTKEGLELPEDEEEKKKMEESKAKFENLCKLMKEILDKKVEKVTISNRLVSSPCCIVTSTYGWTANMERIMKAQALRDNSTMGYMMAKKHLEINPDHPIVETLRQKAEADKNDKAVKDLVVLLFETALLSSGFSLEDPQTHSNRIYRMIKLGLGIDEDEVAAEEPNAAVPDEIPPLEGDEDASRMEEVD

## CC(C)(C)c1ccc(Cn2cc(-c3cc(O)c(O)c(O)c3)nn2)cc1
CNE-2 [1]
  Activity: 1.2%
CNE-2 [2]
  Activity: 15.3%
CNE-2 [3]
  viability at 0.05 µM: 77.2%
CNE-2 [4]
  Activity: 1.28%
CNE-2 [5]
  IC50: 40 nM
CNE-2 [6]
  Activity: Active
CNE-2 [7]
  Activity: 9.56%
CNE-2 [8]
  Activity: 0.64%
[9]
  Ratio IC50: 5
[10]
  bioavailability: 12%
CNE-2 [11]
  Activity: 7.17%
CNE-2 [12]
  Activity: 15.6%
CNE-2 [13]
  Activity: 13%
[14]
  IC50: 180 nM
CNE-2 [15]
  TGI: Active
CNE-2 [16]
  TGI: Active
CNE-2 [17]
  Activity: 13.7%
CNE-2 [18]
  Activity: 0.17%
CNE-2 [19]
  Activity: 0.57%
CNE-2 [20]
  Activity: Active
CNE-2 [21]
  Activity: 11.6%
CNE-2 [22]
  Activity: 3.96%
[23]
  inhibition: inactive
HEK-293T
  Activity: Non-Toxic
CNE-2 [24]
  Activity: 2.19%
